Screening data (PubChem BioAssay)
An excerpt weighted towards active compounds, which were near 2.7% of everything screened.
PP1 inh = blocks human PP1-alpha phosphatase, a PP5 counter-screen. inhibition, % at 6.7 µM. purified PP1alpha, OMFP fluorescence. AID 2235. 320,000 compounds, 0.9% hits;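 active = inhibition above the mean inhibition of all tested compounds plus 3 SD, computed separately for each screening campaign, cut at about 15% in these data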
HNF4A DNA FP = change in binding of human HNF4 alpha to DNA; HNF4a-FITC DNA binding, fluorescence polarization, 1 h; activity change, % at 10 µM; 360,000 compounds, 0.3% hits; in the data active = activity change above about 30%, passing the limit was not always enough
NadD block = blocks S. aureus nicotinate mononucleotide adenylyltransferase | purified NadD enzyme, colorimetric absorbance read-out | inhibition, % at 20 µM | 360,000 compounds, 0.78% hits; in the data active = inhibition above about 26%
TPT1 inhibitor = C. albicans TPT1 enzyme inhibition; recombinant caTPT1, FP RNA substrate dephosphorylation; inhibition, % at 5 µM; 300,000 compounds, 0.81% hits; AID 1962;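 active = inhibition above the mean of all tested compounds plus 3 SD, set per screening campaign, cut at about 24% in these data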;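 also: plate controls were DMSO alone for no effect and ferristatin control at 100 nM for full effect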
CSN deneddyl inh = inhibitors of human CSN-mediated cullin deneddylation; Q92905; Purified CSN, SCF-Nedd8-OG deneddylation, fluorescence polarization; inhibition, % at 12.5 µM; 360,000 compounds, 0.38% hits; AID 651999;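 active = pattern-corrected inhibition above about 35%, with an unprinted fluorescence ratio check between 0.5 and 1.5, limit read from the data, passing the limit was not always enough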;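 also: 0% = enzyme with substrate and 100% = substrate without enzyme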
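Assay system: purified human Csn5 enzyme expressed in HEK293T cells; Input: 0.24 nM Csn5 enzyme, final concentration; Reagent: 10 nM SCFSkp2-Nedd8OG; Compound dosing: 12.5 µM single point; Times: reaction 90 min, room temperature; Technique: fluorescence polarization readout.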
Rpn11 inh = blocks the human proteasome subunit Rpn11. O00487. inhibition, % at 20 µM. 360,000 compounds, 0.59% hits. human 26S proteasome, Ub4-pepOG fluorescence polarization; 20S core pre-blocked with epoxomicin. AID 588493;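 active = inhibition at 20 µM, scaled to each plate's controls, above about 33%, limit read from the data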
Target sequence (O00487 whole entry, looked up): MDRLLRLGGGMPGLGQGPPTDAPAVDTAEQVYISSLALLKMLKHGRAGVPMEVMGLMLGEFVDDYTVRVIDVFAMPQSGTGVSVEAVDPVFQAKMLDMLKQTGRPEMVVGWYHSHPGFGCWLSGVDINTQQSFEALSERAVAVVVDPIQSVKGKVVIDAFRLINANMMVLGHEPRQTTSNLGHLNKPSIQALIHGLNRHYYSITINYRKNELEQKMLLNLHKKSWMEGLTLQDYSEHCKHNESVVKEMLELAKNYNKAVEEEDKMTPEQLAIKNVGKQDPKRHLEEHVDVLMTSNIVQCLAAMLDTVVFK
caTPT1 confirm = TPT1 (C. albicans) inhibition, confirmation | 2,400 compounds, 74% hits | shares compounds with TPT1 inhibitor | AID 2149 | recombinant caTPT1, fluorescence polarization, RNase T1 coupled | inhibition, % at 5 µM;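 active = inhibition above the primary screen limit, the mean inhibition of all tested compounds plus 3 SD, cut at about 25% in these data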
RNase T1 inh = counter-screen for TPT1 inhibitors: inhibitors of Aspergillus oryzae RNase T1; 2,400 compounds, 83% hits; shares compounds with TPT1 inhibitor; AID 2153; RNase T1 cleavage, fluorescence polarization, 1536-well; inhibition, % at 5 µM;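 active = inhibition above the solvent-only control well mean plus 3 SD, limit set per screening run, cut at about 23% in these data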;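 also: plate controls were DMSO wells with enzyme for no effect and wells without RNase T1 for full effect; inhibitors block cleavage so intact labeled substrate keeps polarization high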
Target sequence (P00651 whole entry, looked up): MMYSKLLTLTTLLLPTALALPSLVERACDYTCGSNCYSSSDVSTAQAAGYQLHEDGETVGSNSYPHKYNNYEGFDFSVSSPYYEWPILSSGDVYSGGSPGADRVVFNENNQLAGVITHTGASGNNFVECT
Active calls of the source: *; / = no result given.

SMILES	PP1 inh	HNF4A DNA FP	NadD block	TPT1 inhibitor	CSN deneddyl inh	Rpn11 inh	caTPT1 confirm	RNase T1 inh
COC(=O)Cn1c(=O)c2c(n(Cc3ccccc3)c1=O)N/C(=C/c1ccc(Br)cc1)C2=O	2	14	3	43*	13	/	32*	47*
COc1ccc(/C=C2\SC(c3ccc(C)cc3)=NC2=O)cc1OC	1	86*	-1	87*	102	/	84*	90*
CN(C)c1ccc(/C=C/C(=O)c2c(O)c3ccccc3oc2=O)cc1	-1	21	2	55*	95	/	70*	80*
COc1ccc(-c2nc3cnccn3c2NCc2ccccc2)cc1SC1CCCCC1	11	9	2	10	7	8	/	/
COc1ccc(N=C2S/C(=C\c3ccc(N4CCOCC4)o3)C(=O)N2CCc2c[nH]c3ccccc23)cc1	-2	132	10	131*	122	/	141*	136*
Cc1ccc(CN2CCNC(=O)C2CC(=O)NCc2cc(C)n(C)n2)cc1 (centres undefined)	-1	-5	-2	-5	2	-6	/	/
Cc1cc(C)c(N2C(=O)CC(Sc3ccccc3N)C2=O)c(C)c1 (centres undefined)	/	0	5	/	-2	-2	/	/
CCN1C/C(=C/c2ccc(N3CCOCC3)cc2)C(=O)/C(=C/c2ccc(N3CCOCC3)cc2)C1	-2	1	1	99*	33	/	97*	93*
CN1C/C(=C\c2ccc(N3CCOCC3)cc2)C(=O)/C(=C/c2ccc(N3CCOCC3)cc2)C1	-3	6	6	63*	13	/	89*	94*
CCCC(=O)Nc1c(-c2cccc(C)c2)c(=O)c2ccccc2n1C	0	0	-3	-1	-2	-5	/	/
O=S1(=O)CC(N2CC=CC2)CN1Cc1cn(Cc2cccc(Cl)c2)nn1 (centres undefined)	/	0	-1	/	-2	/	/	/
COc1ccc(/C=C2\Oc3cc(OCC(=O)N4CCC(C(=O)O)CC4)ccc3C2=O)c(OC)c1	3	37	-1	65*	23	/	90*	98*
COc1ccccc1N1C(=O)C2C(C(=O)c3ccccc3)=NN(c3ccc(Br)cc3)C2C1=O (centres undefined)	2	32	16	35*	24	22	27*	41*
CCCCCCCCNC(=O)c1ccc(C)cc1	0	/	/	37*	/	/	13	20
COc1ccc(Br)cc1S(=O)(=O)N(CC(=O)N1CCOCC1)c1ccccc1	-4	-2	3	43*	3	9	6	10
CC(C)(C)[C@@H]1COC(=O)[C@H](Cc2ccc(F)cc2)CC/C=C\C[C@@H](CC(=O)NCCO)C(=O)N1	/	-1	-11	/	-2	-2	/	/
CC1=NN(c2ccc(Br)cc2)C(=O)/C1=C/c1ccc(-c2ccccc2C(=O)O)o1	-3	-4	7	-2	-1	-4	/	/
O=C1c2ccccc2S(=O)(=O)c2cc(N3CCN(C(=O)c4ccccc4)CC3)ccc21	1	/	/	35*	/	/	61*	70*
COc1ccc(OC)c(/C=C2\Oc3cc(OCC(=O)N4CCC(C(=O)O)CC4)ccc3C2=O)c1	-3	3	3	29*	2	15	48*	57*
O=C(COc1ccccc1Cl)Nc1ccc(N2CCN(C(=O)c3ccccc3)CC2)cc1	1	-1	3	1	5	-11	/	/
CC(=O)Nc1nc2cc([N+](=O)[O-])ccc2s1	0	0	-6	/	-1	14	/	/
N#C/C(=C\c1ccc(Sc2ccccc2)o1)c1nc2ccccc2[nH]1	1	11	10	51*	-5	3	60*	70*
CCc1ccc2[nH]c(O)c(N=Nc3nc(-c4ccccc4)cs3)c2c1	6	14	23	43*	8	33	26*	40*
CCOc1ccc(Cn2c(O)cc(=O)[nH]c2=O)cc1	-4	1	6	39*	14	14	19	24*
CN1C/C(=C/c2ccncc2)C(=O)/C(=C/c2ccncc2)C1	2	0	-3	-2	4	1	/	/
